ChEMBL document CHEMBL1143652, “Joys of molecules. 2. Endeavors in chemical biology and medicinal chemistry” (J Med Chem, 2005)
Values after ≈ are worked out from the molar mass of the structure shown.

What was measured:
[1] = system: 1A9; assay: Cytotoxicity against 1A9 human ovarian carcinoma cells; type: functional, cell-based
[2] = system: 1A9; assay: Cytotoxicity against 1A9 ovarian cancer cells; type: functional, cell-based; details: Homo sapiens
[3] = system: KB 3-1; assay: Cytotoxicity against KB-31 human epidermoid cancer cells; type: functional, cell-based
[4] = system: KB 3-1; assay: Cytotoxicity against KB3-1 human epidermoid cancer cells; type: functional, cell-based
[5] = system: 1A9; assay: Inhibition concentration against human ovarian 1A9 tumor cells; type: functional, cell-based
[6] = molecular target: Tubulin beta-4B chain (Homo sapiens) (UniProt P68371); assay: (§1) Tubulin polymerization at a concentration of 100 uM incubated for 90 minutes; type: functional
Tubulin beta-4B chain (Homo sapiens), sequence (P68371 whole entry): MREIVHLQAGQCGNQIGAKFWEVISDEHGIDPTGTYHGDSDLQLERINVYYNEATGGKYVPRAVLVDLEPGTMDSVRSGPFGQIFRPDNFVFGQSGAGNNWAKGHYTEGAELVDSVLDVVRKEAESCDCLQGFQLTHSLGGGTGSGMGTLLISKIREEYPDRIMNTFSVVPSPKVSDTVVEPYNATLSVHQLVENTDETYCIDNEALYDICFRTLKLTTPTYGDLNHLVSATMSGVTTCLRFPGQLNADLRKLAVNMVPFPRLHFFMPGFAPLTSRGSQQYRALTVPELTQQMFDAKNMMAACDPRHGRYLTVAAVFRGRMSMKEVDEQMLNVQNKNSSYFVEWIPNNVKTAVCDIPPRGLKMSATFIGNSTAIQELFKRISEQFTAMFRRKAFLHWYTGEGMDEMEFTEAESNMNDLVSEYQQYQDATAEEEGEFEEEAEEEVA
Outline: (§2)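 Tubulin polymerization was read as percent polymerization, with test drug at 100 µM and a 90 min incubation.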

[7] = molecular target: Tubulin beta-4B chain (Homo sapiens) (UniProt P68371); assay: as §1; outline: as §2
[8] = species on record: Felis catus; assay: Inhibition of LTC4 and LTD4 production in cat lung at 5 mM; type: functional
[9] = system: Staphylococcus aureus; assay: Minimum inhibitory concentration against methicillin resistant Staphylococcus aureus (MRSA); type: functional
[10] = In vitro cytotoxicity against leukemia P-388 tumor cells; type: functional, cell-based; details: Mus musculus, P388
[11] = Antiproliferation activity against cancer cell lines by mixed-lymphocyte-reaction proliferation assay; type: functional, cell-based; details: Homo sapiens
[12] = molecular target: Polyunsaturated fatty acid 5-lipoxygenase (Homo sapiens) (UniProt P09917); assay: Inhibitory concentration against 5-lipoxygenase
Polyunsaturated fatty acid 5-lipoxygenase (Homo sapiens), sequence (P09917 whole entry): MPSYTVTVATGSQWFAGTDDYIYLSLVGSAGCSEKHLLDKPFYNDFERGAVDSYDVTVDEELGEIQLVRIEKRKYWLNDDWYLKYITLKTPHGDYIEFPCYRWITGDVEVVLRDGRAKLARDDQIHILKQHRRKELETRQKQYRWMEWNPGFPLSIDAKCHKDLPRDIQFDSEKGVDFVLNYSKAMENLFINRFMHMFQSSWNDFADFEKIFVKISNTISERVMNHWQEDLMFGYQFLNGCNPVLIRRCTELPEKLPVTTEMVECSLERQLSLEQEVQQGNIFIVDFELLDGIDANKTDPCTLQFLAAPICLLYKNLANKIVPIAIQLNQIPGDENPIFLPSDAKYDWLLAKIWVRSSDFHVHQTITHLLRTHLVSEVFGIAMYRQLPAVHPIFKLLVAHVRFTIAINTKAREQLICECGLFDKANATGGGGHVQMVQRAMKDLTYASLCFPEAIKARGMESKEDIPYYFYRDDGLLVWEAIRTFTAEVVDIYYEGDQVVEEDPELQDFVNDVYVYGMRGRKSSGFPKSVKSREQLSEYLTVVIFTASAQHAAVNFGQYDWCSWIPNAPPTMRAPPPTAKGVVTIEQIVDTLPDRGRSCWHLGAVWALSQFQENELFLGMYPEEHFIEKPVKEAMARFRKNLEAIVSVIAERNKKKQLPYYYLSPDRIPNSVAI

[13] = system: Enterococcus faecium; assay: Minimum inhibitory concentration against vancomycin resistant Enterococcus faecium; type: functional
[14] = system: 1A9; assay: Inhibitory concentration against human 1A9 ovarian carcinoma cells; type: functional, cell-based
[15] = system: Bacteria; assay: Minimum inhibitory concentration against bacterial strains; type: functional
[16] = molecular target: T1, Mycothiol S-conjugate amidase (Mycobacterium tuberculosis, UniProt P9WJN1); assay: Inhibition of Mycobacterium tuberculosis detoxification enzyme mycothiol-S-conjugate amidase (MCA)
T1 sequence (P9WJN1 whole entry): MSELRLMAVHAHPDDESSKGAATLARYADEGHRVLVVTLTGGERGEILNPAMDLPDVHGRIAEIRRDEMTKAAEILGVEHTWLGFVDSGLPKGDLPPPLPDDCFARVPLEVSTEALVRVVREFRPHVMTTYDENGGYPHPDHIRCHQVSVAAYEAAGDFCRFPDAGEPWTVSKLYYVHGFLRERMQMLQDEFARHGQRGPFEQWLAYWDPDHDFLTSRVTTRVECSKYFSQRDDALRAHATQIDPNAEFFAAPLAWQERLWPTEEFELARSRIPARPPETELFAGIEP

SMILES: CC/C=C\C=C/C(=O)N/C=C/C[C@H]1C[C@H]2C[C@H](OC(C)=O)C[C@H](Cc3cccc(O)c3C(=O)O1)O2
- IC50 [1]: 0.0032 µM

SMILES: COC1(OC)C2=C(OC(C)(C)C=C2)C(=O)[C@@H](OC(=O)C2=C[C@]3(OC)C[C@H]4C(C)(C)OC(CC=C(C)C)(C3=O)[C@]24O)[C@@H]1CC=C(C)C
- IC50 [2]: 9 µM

SMILES: CC(C)=CCc1c2c(c(O)c3c1O[C@]14C(=C[C@@H]5C[C@H]1C(C)(C)OC4(CC=C(C)C)C5=O)C3=O)C=CC(C)(C)O2
- IC50 [3]: 8.41 µM
- IC50 [4]: 8.41 µM

SMILES: CCCOC(=O)/C1=C/[C@@H]2[C@@H](C(C)C)CC=C(C)[C@@H]2C[C@H](OC(=O)/C=C/c2cn(C)cn2)[C@]2(C)C=C[C@@]1(OC)O2
- IC50 [5]: 0.003 µM
- TP [6]: 69%
- TP [7]: 69%

SMILES: O=C(/C=C/c1cccs1)N/C=C/C[C@H]1C[C@H]2C[C@H](O)C[C@H](Cc3cccc(O)c3C(=O)O1)O2
- IC50 [1]: 0.0413 µM

SMILES: CCCCC/C=C\C/C=C\C/C=C\C1(/C=C\CCCC(=O)O)CC1
- Inhibition [8]: 8%

SMILES: CCOC(=O)/C1=C/[C@@H]2[C@@H](C(C)C)CC=C(C)[C@@H]2C[C@H](OC(=O)/C=C/c2cn(C)cn2)[C@]2(C)C=C[C@@]1(OC)O2
- IC50 [5]: 0.002 µM
- TP [6]: 46%
- TP [7]: 46%

SMILES: CC1(C)C=Cc2cc(-c3ccco3)cc(/C=C(/C#N)c3ccc(O)cc3)c2O1
- MIC [9]: 2 µg/mL (≈ 5.41 µM)
- MIC ([9]; Staphylococcus aureus, read-out: MIC): 2 µg/mL (≈ 5.41 µM)

SMILES: COC(=O)[C@]1(O)C(=O)c2c(cc(C)c(Br)c2O)[C@H]2[C@@H](C(C)C)CC[C@]21C [HAMIGERAN A]
- IC50 [10]: 31.6 µM

SMILES: CC/C=C/C=C/C(=O)N/C=C/C[C@H](O)C[C@H]1C[C@H](OC(C)=O)C[C@H](Cc2cccc3c2C(=O)OC(C)(C)O3)O1
- IC50 [1]: 0.035 µM

SMILES: CCCCCCCCCC[C@H]1C[C@H]1CCCC/C=C\CC[C@@H](O)C(=O)N[C@@H](CO[C@@H]1O[C@@H](CO)[C@@H](O)[C@H](O)[C@@H]1OC/C=C(\C)CCC=C(C)C)[C@H](O)CCCCCCC[C@@H]1C[C@@H]1CCCCCCCCCC
- IC50 [11]: 28 µM

SMILES: CCCCC/C=C/C\C=C/C=C/C=C/[C@@H]1C[C@H]1CCCC(=O)OC
- ID50 [12]: 6 µM

SMILES: CCCCCCCCCC[C@H]1C[C@H]1CCCC/C=C\CC[C@@H](O)C(=O)N[C@@H](CO[C@@H]1O[C@@H](CO)[C@@H](O)[C@H](O)[C@@H]1OCC=C(C)C)[C@H](O)CCCCCCC[C@@H]1C[C@@H]1CCCCCCCCCC
- IC50 [11]: > 50 µM

SMILES: CC(C)C[C@H]1NC(=O)[C@H](Cc2ccccc2)NC(=O)CNC(=O)[C@H](C)NC(=O)[C@H](Cc2ccc(O)cc2)NC(=O)/C=C\c2ccccc2OCOC1=O
- MIC [13]: 0.25 µg/mL (≈ 0.343 µM)

SMILES: CC(C)=CCCC1(C)C=Cc2c(O)c3c(c(CC=C(C)C)c2O1)O[C@]12C(=CC4C[C@H]1C(C)(C)OC2(CC=C(C)C)C4=O)C3=O (some centres not stated) [GAMBOGIN]
- IC50 [3]: 9.35 µM
- IC50 [4]: 9.35 µM

SMILES: COC[C@@H](C[C@H]1O[C@@](O)([C@H](O)[C@@H]2C[C@H](OC)[C@@H](O)CC/C=C(C)/C=C/[C@@H](O[C@@H]3O[C@@H](C)[C@H](OC)[C@@H](O)[C@@H]3O)[C@H](C)/C=C(C)/C=C(C)/C=C(\C)C(=O)O2)[C@H](C)[C@@H](O)[C@H]1C)OC1C[C@](C)(O)[C@@H](O[C@H]2C[C@@H](OC)[C@H](O)[C@@H](C)O2)[C@H](C)O1 (some centres not stated) [APOPTOLIDIN]
- IC50 [14]: 240 µM

SMILES: Cc1cc(O)c2c(c1)[C@H]1[C@@H](C(C)C)CC[C@@]1(C)C(=O)C2=O
- IC50 [10]: 13.9 µM

SMILES: CC(C)=CCc1c2c(c(O)c3c1O[C@]14C(=C[C@@H]5C[C@H]1C(C)(C)OC4(CC=C(C)C)C5=O)C3=O)C=CC(C)(CCC(C)C)O2 (some centres not stated)
- IC50 [3]: 6.01 µM
- IC50 [4]: 6.01 µM

SMILES: O=C(NCCSSc1ccc(F)cc1)/C(Cc1cc(F)cc(F)c1)=N/O
- MIC [15]: 0.46 ug m/L
- IC50 [16]: 2720 µM

SMILES: CCCCC/C=C\C/C=C\C1(/C=C\C2(/C=C\CCCC(=O)O)CC2)CC1
- Inhibition [8]: 5%

SMILES: Nc1ccc(SSCCNC(=O)/C(Cc2ccc(O)c(Cl)c2)=N/O)cc1
- MIC [15]: 1.23 ug m/L
- IC50 [16]: 35 µM

SMILES: C=CCO[C@@H]1[C@H](OC[C@H](NC(=O)[C@H](O)CC/C=C\CCCC[C@@H]2C[C@@H]2CCCCCCCCCC)[C@H](O)CCCCCCC[C@@H]2C[C@@H]2CCCCCCCCCC)O[C@@H](CO)[C@@H](O)[C@@H]1O
- IC50 [11]: 7.1 µM
